Reference: ChEMBL document CHEMBL1765020, “Synthesis and structure-affinity relationships of novel dibenzylideneacetone derivatives as probes for β-amyloid plaques” (J Med Chem, 2011)

How the values were obtained:
Assay type in all cases: ADME, organism-based
Spleen [1] = assay: Biodistribution in ddY mouse spleen at 1 uCi/100 uL, iv after 30 mins by gamma counting; conditions: in vivo, 0.5 h
Brain [2] = assay: Biodistribution in ddY mouse brain at 1 uCi/100 uL, iv after 2 mins by gamma counting; conditions: in vivo
Summary of the method: (§1)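 Normal female ddY mice (5 weeks, about 20 g; n = 4 per group) received radiotracer iv. Organs were removed and weighed at 2–120 min and counted in a γ-counter. Percent dose per gram of wet tissue was calculated against diluted aliquots of the injected material and reported as mean ± SD.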

Brain [3] = assay: Ratio of drug uptake in ddY mouse brain at 1 uCi/100 uL, iv after 2 mins to drug uptake in ddY mouse brain at 1 uCi/100 uL, iv after 60 mins; conditions: in vivo
Summary of the method: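 Normal female ddY mice (5 weeks) received the radiotracer iv, and brain uptake (% ID/g, n = 4) was measured by gamma counting at 2 and 60 min. The index is brain uptake at 2 min divided by brain uptake at 60 min.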

Stomach [4] = assay: Biodistribution in ddY mouse stomach at 1 uCi/100 uL, iv after 15 mins by gamma counting; conditions: in vivo, 0.25 h
Heart [5] = assay: Biodistribution in ddY mouse heart at 1 uCi/100 uL, iv after 30 mins by gamma counting; conditions: in vivo, 0.5 h; summary of the method: as §1
Stomach [6] = assay: Biodistribution in ddY mouse stomach at 1 uCi/100 uL, iv after 30 mins by gamma counting; conditions: in vivo, 0.5 h
Heart [7] = assay: Biodistribution in ddY mouse heart at 1 uCi/100 uL, iv after 2 mins by gamma counting; conditions: in vivo; summary of the method: as §1
Intestine [8] = assay: Biodistribution in ddY mouse intestine at 1 uCi/100 uL, iv after 120 mins by gamma counting; conditions: in vivo, 2 h; summary of the method: as §1
Thyroid gland [9] = assay: Biodistribution in ddY mouse thyroid at 1 uCi/100 uL, iv after 120 mins by gamma counting; conditions: in vivo, 2 h
Liver [10] = assay: Biodistribution in ddY mouse liver at 1 uCi/100 uL, iv after 60 mins by gamma counting; conditions: in vivo, 1 h
Lung [11] = assay: Biodistribution in ddY mouse lung at 1 uCi/100 uL, iv after 60 mins by gamma counting; conditions: in vivo, 1 h
Thyroid gland [12] = assay: Biodistribution in ddY mouse thyroid at 1 uCi/100 uL, iv after 30 mins by gamma counting; conditions: in vivo, 0.5 h
Lung [13] = assay: Biodistribution in ddY mouse lung at 1 uCi/100 uL, iv after 15 mins by gamma counting; conditions: in vivo, 0.25 h
Liver [14] = assay: Biodistribution in ddY mouse liver at 1 uCi/100 uL, iv after 15 mins by gamma counting; conditions: in vivo, 0.25 h
Stomach [15] = assay: Biodistribution in ddY mouse stomach at 1 uCi/100 uL, iv after 60 mins by gamma counting; conditions: in vivo, 1 h
Kidney [16] = assay: Biodistribution in ddY mouse kidney at 1 uCi/100 uL, iv after 60 mins by gamma counting; conditions: in vivo, 1 h
Liver [17] = assay: Biodistribution in ddY mouse liver at 1 uCi/100 uL, iv after 2 mins by gamma counting; conditions: in vivo
Kidney [18] = assay: Biodistribution in ddY mouse kidney at 1 uCi/100 uL, iv after 2 mins by gamma counting; conditions: in vivo; summary of the method: as §1
Intestine [19] = assay: Biodistribution in ddY mouse intestine at 1 uCi/100 uL, iv after 2 mins by gamma counting; conditions: in vivo; summary of the method: as §1
Thyroid gland [20] = assay: Biodistribution in ddY mouse thyroid at 1 uCi/100 uL, iv after 60 mins by gamma counting; conditions: in vivo, 1 h
Spleen [21] = assay: Biodistribution in ddY mouse spleen at 1 uCi/100 uL, iv after 2 mins by gamma counting; conditions: in vivo
Blood = assay: Biodistribution in ddY mouse blood at 1 uCi/100 uL, iv after 2 mins by gamma counting; conditions: in vivo; summary of the method: as §1
Spleen [22] = assay: Biodistribution in ddY mouse spleen at 1 uCi/100 uL, iv after 15 mins by gamma counting; conditions: in vivo, 0.25 h
Spleen [23] = assay: Biodistribution in ddY mouse spleen at 1 uCi/100 uL, iv after 120 mins by gamma counting; conditions: in vivo, 2 h
Kidney [24] = assay: Biodistribution in ddY mouse kidney at 1 uCi/100 uL, iv after 30 mins by gamma counting; conditions: in vivo, 0.5 h
Brain [25] = assay: Biodistribution in ddY mouse brain at 1 uCi/100 uL, iv after 60 mins by gamma counting; conditions: in vivo, 1 h; summary of the method: as §1

For `CNc1ccc(/C=C/C(=O)/C=C/c2ccc([125I])cc2)cc1`, the Drug uptake (Spleen [1]) was 2.22 % ID/g, the Drug uptake (Brain [2]) was 4.68 % ID/g and the Ratio (Brain [3]) was 6.59. It also gave a Drug uptake (Stomach [4]) of 3.82 % ID/organ, a Drug uptake (Heart [5]) of 3.29 % ID/g and a Drug uptake (Stomach [6]) of 3.17 % ID/organ. The Drug uptake (Heart [7]) was 8.11 % ID/g, the Drug uptake (Intestine [8]) was 41.29 % ID/g and the Drug uptake (Thyroid gland [9]) was 72.93 % ID/g. The Drug uptake (Liver [10]) was 22.63 % ID/g, the Drug uptake (Lung [11]) was 3.5 % ID/g and the Drug uptake (Thyroid gland [12]) was 27.78 % ID/g. For the same molecule, the Drug uptake (Lung [13]) was 7.42 % ID/g, the Drug uptake (Liver [14]) was 40.83 % ID/g and the Drug uptake (Stomach [15]) was 3.34 % ID/organ. For the same molecule, the Drug uptake (Kidney [16]) was 10.46 % ID/g, the Drug uptake (Liver [17]) was 39.22 % ID/g and the Drug uptake (Kidney [18]) was 14.73 % ID/g. For the same molecule, the Drug uptake (Intestine [19]) was 3.53 % ID/g, the Drug uptake (Thyroid gland [20]) was 23.96 % ID/g and the Drug uptake (Spleen [21]) was 4.57 % ID/g. For the same molecule, the Drug uptake (Blood) was 7.48 % ID/g, the Drug uptake (Spleen [22]) was 3.36 % ID/g and the Drug uptake (Spleen [23]) was 1.23 % ID/g. For the same molecule, the Drug uptake (Kidney [24]) was 15.54 % ID/g and the Drug uptake (Brain [25]) was 0.71 % ID/g.
